The values below come from ChEMBL document CHEMBL4014310, “Selective IKur Inhibitors for the Potential Treatment of Atrial Fibrillation: Optimization of the Phenyl Quinazoline Series Leading to Clinical Candidate 5-[5-Phenyl-4-(pyridin-2-ylmethylamino)quinazolin-2-yl]pyridine-3-sulfonamide” (J Med Chem, 2017).

In series [1] the target is T1, Potassium voltage-gated channel subfamily A member 5 (Homo sapiens, UniProt P22460). Particulars: at 0.3 µM; call rule not given here.
Series [2] is described as follows: Ratio of drug level in Sprague-Dawley rat brain to plasma at 3 mg/kg, iv administered as 10 mins infusion by LC-MS/MS analysis. Particulars: brain and plasma, read-out: BPR. It is filed as ADME, organism-based.
In series [3] the target is T2, Voltage-gated inwardly rectifying potassium channel KCNH2 (Homo sapiens, UniProt Q12809). As to the kind of experiment: Inhibition of human ERG expressed in HEK293 cells by flux assay.
T2 sequence (Q12809 whole entry): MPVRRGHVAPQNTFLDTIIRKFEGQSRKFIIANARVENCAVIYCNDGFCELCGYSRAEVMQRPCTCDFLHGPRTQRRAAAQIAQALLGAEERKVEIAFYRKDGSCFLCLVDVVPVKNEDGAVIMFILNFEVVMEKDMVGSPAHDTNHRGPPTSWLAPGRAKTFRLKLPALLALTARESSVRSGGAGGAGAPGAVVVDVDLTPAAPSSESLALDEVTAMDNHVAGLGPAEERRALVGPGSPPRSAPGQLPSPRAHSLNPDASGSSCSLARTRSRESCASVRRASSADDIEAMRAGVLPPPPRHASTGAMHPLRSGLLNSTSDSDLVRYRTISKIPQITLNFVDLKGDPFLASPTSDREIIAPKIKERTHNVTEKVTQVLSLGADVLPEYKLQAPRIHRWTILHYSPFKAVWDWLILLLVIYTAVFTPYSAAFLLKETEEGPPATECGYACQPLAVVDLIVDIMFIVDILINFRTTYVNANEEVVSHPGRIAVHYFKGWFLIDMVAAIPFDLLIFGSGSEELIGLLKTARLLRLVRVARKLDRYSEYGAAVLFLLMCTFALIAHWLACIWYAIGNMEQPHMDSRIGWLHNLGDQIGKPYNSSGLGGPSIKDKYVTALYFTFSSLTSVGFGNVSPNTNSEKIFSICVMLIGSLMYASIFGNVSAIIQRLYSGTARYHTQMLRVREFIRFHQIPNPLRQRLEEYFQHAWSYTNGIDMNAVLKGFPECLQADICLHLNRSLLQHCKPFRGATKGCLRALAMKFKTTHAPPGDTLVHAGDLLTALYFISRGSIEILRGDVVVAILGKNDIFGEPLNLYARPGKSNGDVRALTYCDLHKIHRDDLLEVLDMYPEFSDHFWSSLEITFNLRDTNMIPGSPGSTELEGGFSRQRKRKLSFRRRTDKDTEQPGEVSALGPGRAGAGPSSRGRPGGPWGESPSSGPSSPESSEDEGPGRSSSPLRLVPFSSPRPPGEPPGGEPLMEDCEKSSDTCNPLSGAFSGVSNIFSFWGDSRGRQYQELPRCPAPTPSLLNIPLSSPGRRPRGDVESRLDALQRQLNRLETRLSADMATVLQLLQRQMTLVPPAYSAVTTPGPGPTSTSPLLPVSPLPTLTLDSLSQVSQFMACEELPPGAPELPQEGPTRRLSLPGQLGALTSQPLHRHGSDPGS
A short description of series [4]: Stability in human liver microsomes assessed as compound remaining in presence of NADPH after 10 mins. Format: ADME, microsome. The conditions noted are these: read-out: Stability. A general note: Microsomes from liver hold many membrane-bound enzymes, among them those of drug oxidation.
For series [5], the target named is T1, Potassium voltage-gated channel subfamily A member 5. As to the kind of experiment: Inhibition of recombinant human Kv1.5 expressed in mouse L929 cells by patch clamp assay. It is filed as cell-based. The gist of the method: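 Whole-cell patch clamp of IKur current in mouse L-929 cells transfected with human KV1.5 and stably expressing the channel.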
Series [6] is described as follows: Protein binding in rat plasma. Format: ADME, cell-free. The conditions noted are these: read-out: PPB.
Series [7] is described as follows: Protein binding in human plasma. Particulars: read-out: PPB. Format: ADME, cell-free.
Series [8] concerns the target T2, Voltage-gated inwardly rectifying potassium channel KCNH2. Briefly: Inhibition of human ERG expressed in HEK293 cells by patch clamp method. Format: cell-based. For orientation: In patch-clamp work, channel activity is measured electrically.
The target of series [9] is T3, hERG (KCNH2) (Homo sapiens, UniProt Q12809). As to the kind of experiment: Inhibition of human ERG expressed in HEK293 cells at 10 uM by patch clamp method relative to control. It is filed as cell-based. The conditions noted are these: HEK293 cells expressing human ERG.
T3 sequence (Q12809 whole entry): as above
Series [10] in a line: Solubility of the compound in ethanol/propylene glycol/PEG-400. Format: physicochemical.
Series [11] is described as follows: Prodrug conversion in monkey famotidine model assessed as 5-[5-phenyl-4-(pyridin-2-ylmethylamino)-quinazolin-2-yl]pyridine-3-sulfonamide formation in intestinal brush border. The conditions noted are these: rhesus monkey, in vivo. Format: ADME, Macaca mulatta.
Series [12] is described as follows: Solubility of the compound in pH 1 to 8 solution using crystalline form. Format: physicochemical.
Another series relates to Plasma. Briefly: Drug uptake in monkey famotidine model plasma. It is filed as ADME, cell-free, Macaca mulatta. Particulars: rhesus monkey.
The target of series [13] is T3, hERG (KCNH2). Briefly: Inhibition of human ERG expressed in HEK293 cells at 1 uM by patch clamp method relative to control. It is filed as cell-based. The conditions noted are these: HEK293 cells expressing human ERG.

The inhibition is the change of the read-out against control, counted positive when it falls. Usually IC50 stands for the point on the concentration scale where inhibition reaches its midpoint.

T1 sequence (P22460 whole entry, the tested form may be a part): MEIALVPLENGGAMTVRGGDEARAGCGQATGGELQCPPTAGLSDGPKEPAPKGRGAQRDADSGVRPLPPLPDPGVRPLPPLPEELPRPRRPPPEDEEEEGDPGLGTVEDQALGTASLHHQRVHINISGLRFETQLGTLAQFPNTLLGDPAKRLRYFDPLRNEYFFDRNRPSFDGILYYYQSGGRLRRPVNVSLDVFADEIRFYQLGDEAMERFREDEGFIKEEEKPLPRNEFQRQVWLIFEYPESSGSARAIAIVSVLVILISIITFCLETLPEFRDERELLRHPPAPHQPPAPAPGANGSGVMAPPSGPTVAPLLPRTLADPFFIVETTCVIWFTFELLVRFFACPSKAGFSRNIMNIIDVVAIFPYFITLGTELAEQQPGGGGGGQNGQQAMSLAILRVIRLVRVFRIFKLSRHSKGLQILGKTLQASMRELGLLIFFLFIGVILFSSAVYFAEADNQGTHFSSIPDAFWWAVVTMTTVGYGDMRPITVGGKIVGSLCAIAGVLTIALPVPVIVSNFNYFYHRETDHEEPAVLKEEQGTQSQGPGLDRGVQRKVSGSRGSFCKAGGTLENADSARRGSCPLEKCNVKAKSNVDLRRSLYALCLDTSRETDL

For the compound `N#Cc1ncc(-c2nc(NCc3ccccn3)c3c(-c4ccccc4)cccc3n2)cn1`, in series [1], the inhibition came out at 64%. Also, the Kp at 10 min in series [2] amounted to 3.
For the compound `CN(C)c1ccc(-c2cccc3nc(-c4cncnc4)nc(NCc4ccccn4)c23)cc1`, the IC50 was > 80000 nM in series [3] and 330 nM in [5]. In addition, the remaining at 10 min in series [4] was < 3%.
Take `O=C(NCC(F)(F)F)c1ccc(-c2cccc3nc(-c4cncnc4)nc(NCc4ccccn4)c23)cc1`: the inhibition in series [1] worked out at 2%. In addition, the fraction unbound in series [6] and in [7] was < 0.005 in each case. Besides, the Kp at 10 min in series [2] was 0.3. This compound gave a half-maximal inhibitory concentration (IC50) in series [8] of 4900 nM.
As to `CS(=O)(=O)Nc1cncc(-c2nc(NCc3ccccn3)c3c(-c4ccccc4)cccc3n2)c1`, the inhibition in [1] is 87%. For the same compound, the fraction unbound in series [6] and in [7] was < 0.005 in each case. In series [2], the Kp at 10 min amounted to 0.07. For the same compound, at hERG (KCNH2) [9], at 10 µM the inhibition was 94%.
In turn, `NC(=O)Nc1ccc(-c2nc(NCc3ccccn3)c3c(-c4ccccc4)cccc3n2)cn1` showed an inhibition in series [1] of 79%. Moreover, the fraction unbound in series [6] and in series [7] was < 0.005 each time. For the same compound, the Kp at 10 min in series [2] amounted to 1.
Compound `NS(=O)(=O)c1ccncc1-c1nc(NCc2ccccn2)c2c(-c3ccccc3)cccc2n1` gave an inhibition in series [1] of 48%.
On to `c1ccc(-c2cccc3nc(-c4cncnc4)nc(NCc4ccccn4)c23)cc1`, for which the Kp at 10 min in [2] was 2.8.
Consider `O=S(=O)(c1cccc(Nc2nc(-c3cncnc3)nc3cccc(-c4ccccc4)c23)c1)N1CCOCC1`, for which the fraction unbound in series [6] and in [7] was < 0.005 each time. Moreover, in series [2], the Kp at 10 min came to 2.4. Further, the IC50 in series [5] stood at 80 nM.
As for `Nc1ncc(-c2nc(NCc3ccccn3)c3c(-c4ccccc4)cccc3n2)cn1`, in series [1], the inhibition was 95%. In addition, the fraction unbound in series [6] and in [7] was < 0.005 each time. The Kp at 10 min in [2] is 3. In [8], the IC50 came out at 80000 nM.
For the compound `NC(=O)c1ccc(-c2cccc3nc(-c4cncnc4)nc(NCc4ccccn4)c23)cc1`, the fraction unbound in series [6] and in [7] was < 0.01 in each case. Moreover, the Kp at 10 min in series [2] came out at 0.2. This compound also yielded an IC50 in series [8] of 1300 nM.
Turning to `COc1ncc(-c2nc(NCc3ccccn3)c3c(-c4ccccc4)cccc3n2)cn1`, the Kp at 10 min in series [2] turned out to be 2.5.
For `c1ccc(CNc2nc(-c3cncnc3)nc3cccc(-c4cccc(N5CCOCC5)c4)c23)nc1`, the inhibition in series [1] was 50%. In [2], the Kp at 10 min came to 0.3.
Take `NC(=O)Nc1cncc(-c2nc(NCc3ccccn3)c3c(-c4ccccc4)cccc3n2)c1`: in series [1], the inhibition came to 91%. For the same compound, the fraction unbound in [6] and in series [7] was < 0.005 throughout. In addition, the Kp at 10 min in series [2] was found to be 0.04. Besides, the solubility entry in series [10] is reported as “Insoluble”.
In series [1], `NS(=O)(=O)c1ccc(-c2nc(NCc3ccccn3)c3c(-c4ccccc4)cccc3n2)cn1` displayed an inhibition of 92%. In addition, the fraction unbound in series [6] and in series [7] was < 0.005 each time. The Kp at 10 min in [2] was 0.4.
Consider `NC(=O)c1ccc(-c2nc(NCc3ccccn3)c3c(-c4ccccc4)cccc3n2)cn1`, for which the fraction unbound in series [6] and in [7] was < 0.01 in each case. Further, the Kp at 10 min in series [2] was determined as 3. The half-maximal inhibitory concentration (IC50) was 100 nM in [5] and 4600 nM in series [8].
The compound `CC(=O)Nc1ccc(-c2nc(NCc3ccccn3)c3c(-c4ccccc4)cccc3n2)cn1` gave an inhibition in series [1] of 80%. The fraction unbound in series [6] and in [7] was < 0.005 each time. In addition, in [2], the Kp at 10 min is 2.
On to `O=P(O)(O)NS(=O)(=O)c1cncc(-c2nc(NCc3ccccn3)c3c(-c4ccccc4)cccc3n2)c1`, for which, in series [11], the Drug metabolism entry is on record as “Metabolite_Detected”. Besides, the solubility result in series [12] is “Soluble”. In the series on Plasma, the Drug uptake result is “Not Active”.
As to `O=c1ccc(-c2nc(NCc3ccccn3)c3c(-c4ccccc4)cccc3n2)c[nH]1`, the Kp at 10 min in series [2] came to 1. Moreover, the half-inhibitory concentration (IC50) in series [8] came to 500 nM.
As for `NS(=O)(=O)c1cccc(-c2nc(NCc3ccccn3)c3c(-c4ccccc4)cccc3n2)n1`, the inhibition in [1] was 87%.
In turn, `NS(=O)(=O)c1ccc(CCNc2nc(Cl)nc3cccc(-c4ccccc4)c23)cc1` showed an inhibition in [1] of 73%. Also, the remaining at 10 min in [4] came out at 68%. Besides, the Kp at 10 min in series [2] amounted to 0.6.
`NC(=O)c1cncc(-c2nc(NCc3ccccn3)c3c(-c4ccccc4)cccc3n2)c1` gave an inhibition in series [1] of 89%. The fraction unbound in series [6] and in [7] was < 0.005 in each case. For the same compound, the inhibition at 1 µM at hERG (KCNH2) [13] was 26%. Besides, the Kp at 10 min in series [2] was 0.3.
`CC(=O)Nc1cncc(-c2nc(NCc3ccccn3)c3c(-c4ccccc4)cccc3n2)c1`: the fraction unbound in series [6] and in series [7] was < 0.005 throughout. The Kp at 10 min in [2] was 0.08. Moreover, the half-maximal inhibitory concentration (IC50) in series [5] was found to be 100 nM; in series [8], 2000 nM.
In series [1], `NS(=O)(=O)c1ccc(CCNc2nc(-c3cncnc3)nc3cccc(-c4ccccc4)c23)cc1` registered an inhibition of 15%. The same compound registered an IC50 in [3] of 5600 nM.
Consider `O=S(=O)(c1cccc(Nc2nc(Cl)nc3cccc(-c4ccccc4)c23)c1)N1CCOCC1`, for which, in series [2], the Kp at 10 min is 3. In addition, in series [5], the IC50 is 210 nM.
`NS(=O)(=O)Nc1cncc(-c2nc(NCc3ccccn3)c3c(-c4ccccc4)cccc3n2)c1` had an inhibition in [1] of 99%. Also, the fraction unbound in series [6] and in series [7] was < 0.005 in each case. Besides, the Kp at 10 min in series [2] was found to be 0.04. In addition, the solubility entry in series [10] is given as “Insoluble”. Moreover, the 50% inhibitory concentration (IC50) in series [8] stood at 800 nM.
